Cytotoxicity data for 96 compounds are collected here from ChEMBL document CHEMBL4513216, “Probing the Open Global Health Chemical Diversity Library for Multistage-Active Starting Points for Next-Generation Antimalarials” (ACS Infect Dis, 2020).

The data set is described as follows: Toxicity liver stage against HepG2, at 10uM. It is filed as cell-based. Also noted: test concentration 10 uM, cell line HepG2-A16-CD81EGFP. As to conditions: human, HepG2-A16-CD81EGFP cells; read-out: INHIBITION
The essentials:
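Uninfected HepG2-A16-CD81EGFP cells, 3 × 10^3 per well, 1536-well, plated on prespotted compound at 10 μM final, parasite-free screening media added to match infected plates; puromycin 10 μM positive, DMSO 0.5% negative; run in parallel with 48 h PbLuc assay at 37 °C, 5% CO2; viability by CellTiter-Glo luminescence, normalized to controls.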
Regarding `CC(C)Cn1ncc(C(=O)NS(=O)(=O)C2CCCC2)c1C1CC1`, the cytotoxicity at 10 µM is -9.97%.

Consider `O=C(Nc1cccc(OCc2ccc(F)cc2)c1)C1COCCO1` (stereo unspecified), for which the cytotoxicity at 10 µM turned out to be 1.18%.

Regarding `c1cnnc(N2CCCC(NCc3nc(-c4ccco4)no3)C2)c1` (stereo unspecified), the cytotoxicity at 10 µM is -20%.

As for `CC(Cn1cncn1)Nc1ccc(-c2nccn2C)nn1` (stereo unspecified), the cytotoxicity at 10 µM was -3.73%.

For `Cc1nc(CN2CCN(C(=O)c3ccc(=O)n(C)c3)CC2)cs1`, the cytotoxicity at 10 µM is -2.95%.

As to `Cc1cc(C(=O)N2CCN(Cn3cc(Cl)cn3)CC2)on1`, the cytotoxicity at 10 µM is -6.81%.

`Cn1cc(NC(=O)C2CC(=O)N(c3n[nH]c4cccc(F)c34)C2)cn1` (stereo unspecified): the cytotoxicity at 10 µM came to 4.59%.

On to `COc1ccc(CCC(=O)NC2CCC(O)CC2)cc1OC` (stereo unspecified), for which the cytotoxicity at 10 µM was -5.26%.

On to `CNc1ncccc1CN1CCCCC1c1cc(C)n2ccnc2n1` (stereo unspecified), for which the cytotoxicity at 10 µM was -2.17%.

On to `Cc1cc(C(=O)N2CCCC(c3nncn3C)C2)no1` (stereo unspecified), for which the cytotoxicity at 10 µM worked out at 0.541%.

On to `CC(=O)N1CCCN(C(C(=O)O)c2ccccc2OC(F)(F)F)CC1` (stereo unspecified), for which the cytotoxicity at 10 µM came to 15.5%.

As for `O=C(CNc1ccc(OC2CCOC2)cc1)NCc1ccco1` (stereo unspecified), the cytotoxicity at 10 µM worked out at 5.03%.

With `COc1ccc(-c2nc(CN3CCCS3(=O)=O)co2)cc1`, the cytotoxicity at 10 µM is -6.24%.

As for `O=c1[nH]ncc(NCCOc2cccc(Br)c2)c1Cl`, the cytotoxicity at 10 µM was 41.8%.

As for `CSc1ccc(C(=O)N2CCOCC2c2c(C)n[nH]c2C)o1` (stereo unspecified), the cytotoxicity at 10 µM was -10.3%.

For `O=C(Nc1ccc(Br)cc1F)c1ccc(N2CCCCC2)nn1`, the cytotoxicity at 10 µM was determined as 1.16%.

Consider `CC(C)c1noc(CCC(=O)N2CCN(Cc3ccncc3)CC2)n1`, for which the cytotoxicity at 10 µM was -9.08%.

As to `CCOCc1ccc(NC(=O)N2CCCC2c2nncn2C)cc1` (stereo unspecified), the cytotoxicity at 10 µM worked out at 6.53%.

As to `Cn1cnnc1S(=O)(=O)Cc1cc(Cl)c2c(c1)OCO2`, the cytotoxicity at 10 µM was -36.6%.

Regarding `C[C@]1(O)CN(Cc2ncc[nH]2)CC[C@@H]1Oc1cccc(F)c1`, the cytotoxicity at 10 µM is -6.8%.

Turning to `c1csc(CN2CC(c3nc(-c4cnccn4)no3)C2)c1`, the cytotoxicity at 10 µM was -8.28%.

`COc1ccc(C(=O)N2CC[C@](C)(O)[C@H](C)C2)cc1N1CCOCC1`: the cytotoxicity at 10 µM turned out to be 14.9%.

Regarding `CSCCC(NC(=O)c1ccc2ccccc2n1)C(=O)O` (stereo unspecified), the cytotoxicity at 10 µM is -3.09%.

Consider `O=C1NC[C@H]2CN(Cc3ccccn3)CCN12`, for which the cytotoxicity at 10 µM was -2.4%.

With `CCN(C(=O)CNc1cc(C)c(F)cc1C(N)=O)C1CC1`, the cytotoxicity at 10 µM was determined as 2.14%.

In the case of `Cc1ccc(CN2CC[C@@H]3[C@@H](CO[C@H]3CN3CCN(C)CC3)C2)s1`, the cytotoxicity at 10 µM turned out to be 7.57%.

On to `COC(=O)c1cccc(-c2nc(CC3CCN(C)CC3)no2)c1`, for which the cytotoxicity at 10 µM was -1.6%.

On to `COc1cc(CNC(c2ccccc2)c2nccn2C)cc(OC)c1` (stereo unspecified), for which the cytotoxicity at 10 µM was -6.69%.

As to `Cc1ccccc1CN1CCN(C(=O)c2cnc(C3CC3)[nH]c2=O)CC1`, the cytotoxicity at 10 µM turned out to be 2.25%.

For the compound `CN(CC(=O)N(C)C(c1cccnc1)c1ccc(F)c(F)c1)C1CC1` (stereo unspecified), the cytotoxicity at 10 µM is -3.57%.

Turning to `O=C(Cc1ccccn1)N1CCC2(CC1)CN(c1ccccn1)CCO2`, the cytotoxicity at 10 µM was found to be 8.85%.

With `O=C(COCc1ccccc1)N1CCN(c2ccc(Cl)cn2)CC1`, the cytotoxicity at 10 µM was -5.98%.

For `CC(=O)Nc1ncc(S(=O)(=O)Nc2ccc3c(c2)OCCO3)s1`, the cytotoxicity at 10 µM was found to be 2.93%.

Turning to `CN(CCN1CCOCC1)C(=O)CCCOCCc1ccccc1`, the cytotoxicity at 10 µM is -1.28%.

Regarding `O=C(C1CCOC1)N1CCC2(CCCNC2)CC1` (stereo unspecified), the cytotoxicity at 10 µM is -1.74%.

On to `Cc1cc(C2CCCN(Cc3cccnc3)C2)n[nH]1` (stereo unspecified), for which the cytotoxicity at 10 µM is 9%.

Consider `CC(NCc1ccc(OCC(N)=O)cc1)c1ccc(Cl)cc1Cl` (stereo unspecified), for which the cytotoxicity at 10 µM was 13.1%.

`COCCCNC(=O)CN(C)C(C)c1nc(C(C)C)no1` (stereo unspecified): the cytotoxicity at 10 µM was determined as 8.24%.

Consider `COc1cccc(CN(C)C(=O)CCC(=O)c2ccccc2)c1OC`, for which the cytotoxicity at 10 µM is -3.62%.

As for `COc1ccc(CC(=O)N2CCC(c3nnc4n3CCC4)CC2)cc1F`, the cytotoxicity at 10 µM was -1.65%.

As to `O=C(CN1CCCC(Cn2cncn2)C1)NCc1ccco1` (stereo unspecified), the cytotoxicity at 10 µM is -0.587%.

With `Cc1ccccc1C1CCCN(C(=O)c2c[nH]c(=O)c(Cl)c2)C1` (stereo unspecified), the cytotoxicity at 10 µM was -59.8%.

Regarding `Cc1ccn(-c2ccc(N3CCCN(Cc4ccccc4)CC3)nn2)n1`, the cytotoxicity at 10 µM turned out to be 9.31%.

With `CCCn1nccc1C(=O)N1CCN(C2CCc3ccccc3C2)CC1` (stereo unspecified), the cytotoxicity at 10 µM was -130%.

For `c1cncc(COCC2CC[C@H]3[C@H](CCN3CC3CCOCC3)O2)c1` (stereo partly specified), the cytotoxicity at 10 µM is -71.4%.

For `CC(C)CN1Cc2c(C(=O)N(C)C)ncn2-c2ccccc2S1(=O)=O`, the cytotoxicity at 10 µM stood at 3.63%.

Turning to `COc1cccc(OCCc2nnc(NC(C)=O)s2)c1`, the cytotoxicity at 10 µM is 4.84%.

Regarding `Cc1csc(N2CCCN(CCC(=O)NC(N)=O)CC2)n1`, the cytotoxicity at 10 µM is -24.2%.

As to `CN(C)C(=O)COc1ccccc1CN1CCCC2(C1)CN(C)C(=O)O2` (stereo unspecified), the cytotoxicity at 10 µM was determined as 0.224%.

Turning to `CCN(CC1CCOC1)C(=O)Nc1ccc(OCC(F)(F)F)nc1` (stereo unspecified), the cytotoxicity at 10 µM is -11.3%.

For `Cn1nccc1C(=O)NC(C)(C)c1noc(C(C)(C)C)n1`, the cytotoxicity at 10 µM is 8.22%.

For the compound `O=C(Cc1csc(-c2ccoc2)n1)NCCCN1CCCCC1`, the cytotoxicity at 10 µM amounted to 12.6%.

`OC1CN(c2nc3c(C(F)(F)F)cccc3s2)C1`: the cytotoxicity at 10 µM was -8.37%.

Turning to `CN(C)C1CCCN(C(=O)NCCNC(=O)C2CCCCC2)C1` (stereo unspecified), the cytotoxicity at 10 µM was -1.69%.

Take `Cc1nccn1-c1ccc(CNS(=O)(=O)N2CCC(C)CC2)cn1`: the cytotoxicity at 10 µM amounted to 1.28%.

Take `c1ccc(CCN2CCn3cc(Cn4cccn4)nc3C2)cc1`: the cytotoxicity at 10 µM was -1.98%.

As to `CC(=O)N1CCC(c2nnc3ccc(C(=O)NC(C)C)cn23)C1` (stereo unspecified), the cytotoxicity at 10 µM turned out to be 6.37%.

Consider `CNC(=O)c1nc(CN2CCOC(C(F)(F)F)C2)no1` (stereo unspecified), for which the cytotoxicity at 10 µM was -2.08%.

Consider `CS(=O)(=O)c1ccccc1C(=O)NCC1Cc2ccccc2O1` (stereo unspecified), for which the cytotoxicity at 10 µM is -9.6%.

For the compound `O=C(CCc1cncc(F)c1)NS(=O)(=O)c1ccc(F)cc1F`, the cytotoxicity at 10 µM is -7.49%.

As for `O=C(NCC1CCN(CCc2ccccc2)C1)c1cc(Cl)c[nH]1` (stereo unspecified), the cytotoxicity at 10 µM worked out at 10%.

Consider `O=C(O)C1(Oc2ccc3c(c2)OCO3)CCN(C2CCOCC2)CC1`, for which the cytotoxicity at 10 µM is -13.3%.

Consider `CC(c1nc(C(C)(C)C)no1)N1CCC(N2CCCC2)CC1` (stereo unspecified), for which the cytotoxicity at 10 µM was found to be 3.63%.

Take `CSCc1noc(CNC(=O)[C@H]2CNC[C@@H](C(=O)N3CCCC3)C2)n1`: the cytotoxicity at 10 µM stood at 2.79%.

As to `CC(C)Cn1cnnc1C1CCCN1C(=O)OC(C)(C)C` (stereo unspecified), the cytotoxicity at 10 µM amounted to 0.514%.

Turning to `O=S(=O)(Cc1ccc(F)cc1)NCc1ccco1`, the cytotoxicity at 10 µM worked out at 14.1%.

On to `COC(=O)N1CCCC(NC(=O)NCc2cccc(C)n2)C1` (stereo unspecified), for which the cytotoxicity at 10 µM is -8.62%.

For the compound `CN1CCN(C2CCN(Cc3nc(-c4ccoc4)no3)CC2)C1=O`, the cytotoxicity at 10 µM was -2.83%.

Regarding `Cc1ccc(NCc2cnc3n2CCN(c2ncccn2)CC3)nn1`, the cytotoxicity at 10 µM is 7.31%.

For `Cc1ccsc1CN1CC[C@H]2O[C@H](C(=O)N3CCCO3)CC[C@H]21`, the cytotoxicity at 10 µM was 4.52%.

Regarding `C[C@@H](NC(=O)c1cnccn1)c1c(-c2ccc(F)cc2)noc1C(=O)O`, the cytotoxicity at 10 µM was found to be 1.02%.

With `CCN(CC)C(C(=O)Nc1ccc2c(c1)CCC(=O)N2)c1ccccc1` (stereo unspecified), the cytotoxicity at 10 µM came to 7.18%.

`COCc1noc(-c2ccc(N(C)Cc3cn(C)nc3C)nc2)n1`: the cytotoxicity at 10 µM was -9.75%.

Turning to `Cc1ccc(C(=O)N(C)Cc2ccc3c(c2)OCCO3)c(=O)[nH]1`, the cytotoxicity at 10 µM was -9.24%.

Regarding `CCCNC(=O)N1CCC(c2nnc(Cn3cccn3)n2C2CC2)CC1`, the cytotoxicity at 10 µM is -7.92%.

`COc1ccc(CN(Cc2ccccn2)Cc2cncn2C)cc1`: the cytotoxicity at 10 µM is 9.65%.

As to `N#Cc1cccc(CS(=O)(=O)NC(Cc2ccccc2)C(N)=O)c1` (stereo unspecified), the cytotoxicity at 10 µM came to 9.16%.

As for `CCc1nc(C2CCCN2Cc2nc3ccccc3o2)no1` (stereo unspecified), the cytotoxicity at 10 µM was determined as 3.06%.

Turning to `CC1(C)CNC(=O)c2nc(CCN3CCOCC3)[nH]c2C1`, the cytotoxicity at 10 µM is -10.7%.

Regarding `COc1ccc(-c2nnc(C(C)N3CCC4(CC3)OCCO4)o2)cc1` (stereo unspecified), the cytotoxicity at 10 µM came to 12.5%.

`Cc1ccc2oc(C(=O)N3CCc4nnc(N(C)C)cc4C3)cc2n1`: the cytotoxicity at 10 µM was -3.25%.

For the compound `Cc1noc([C@H]2C[C@H]3CN(C(=O)Cc4ccsc4)CC[C@H]3O2)n1`, the cytotoxicity at 10 µM is -1.68%.

`CCc1ccc(CCC(=O)NCc2nnc[nH]2)cc1`: the cytotoxicity at 10 µM came out at 7.47%.

As to `CC(C)CCNC(=O)c1ccc(Cl)c(NS(C)(=O)=O)c1`, the cytotoxicity at 10 µM came out at 2.2%.

Take `CN(C)CC1CSCCCN1C(=O)Nc1ccc(C(C)(C)C)cc1` (stereo unspecified): the cytotoxicity at 10 µM was 6.79%.

Take `Cc1ncsc1C(=O)N(C)Cc1cccnc1`: the cytotoxicity at 10 µM was -5.57%.

With `CN1CCCC2(CCN(c3cc(C(F)(F)F)nc(N(C)C)n3)C2)C1=O` (stereo unspecified), the cytotoxicity at 10 µM worked out at 13.1%.

In the case of `CCC(CC)c1nnc(NC(=O)NC(C)Cn2cccn2)s1` (stereo unspecified), the cytotoxicity at 10 µM was 3.91%.

As for `O=C(c1ccc(Cn2ccccc2=O)o1)N1CCC2(CC1)OCCO2`, the cytotoxicity at 10 µM was -12.8%.

As for `COc1ccc(CN2CC[C@@H](O)[C@@H]2Cc2ccccc2)cc1`, the cytotoxicity at 10 µM came out at 4.49%.

Turning to `CN(C(=O)c1cc(F)ccc1F)[C@@H]1CC[C@@H](O)[C@@H]1O`, the cytotoxicity at 10 µM was -0.822%.

For the compound `COc1ccc(OCCCNCCn2cccn2)cc1`, the cytotoxicity at 10 µM is -20%.

As for `c1cc(-c2nnc(C3(c4ccc5c(c4)OCO5)CCOCC3)o2)ccn1`, the cytotoxicity at 10 µM is -0.973%.

As for `Cc1cccc(C2CCCN2C(=O)CCS(C)(=O)=O)c1C` (stereo unspecified), the cytotoxicity at 10 µM is -0.272%.

On to `Cc1cc(CN(C)C(=O)C2CCCN(C(=O)c3ccc(Cl)cc3)C2)no1` (stereo unspecified), for which the cytotoxicity at 10 µM is -15.6%.

Turning to `COCCN(CC1CCCN(C2Cc3ccccc3C2)C1)C(=O)CSC` (stereo unspecified), the cytotoxicity at 10 µM was -1.66%.
